Assay outcomes: PubChem, several laboratories
A selection: hits, their analogues and other compounds. The true share with any hit is near 3.8%.
sdo1 growth = sdo1-depleted yeast growth rescue; S. cerevisiae sdo1-depleted JHY4D growth rescue, OD600 30 h; active compounds read high; pdr5 snq2 efflux-pump mutant strain; z-score at 10 µM; 140,000 tested, 0.21% active; AID 817;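 active means z-score above 3 at both the 24 hr and the 30 hr optical density reads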
Yeast life ext = extends the lifespan of yeast; S. cerevisiae growth with nicotinamide, OD615; deaD strain in restrictive glucose medium; inhibition of the nicotinamide effect, % at 10 µM; 130,000 tested, 0.68% active;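 active means inhibition above a set limit, placed 3 SD over the median of all compounds, cut at about 26% in these data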
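System: Modified budding yeast, DeaD strain | Buffer or medium: Restrictive glucose medium | Also added: 1.5 mM nicotinamide | Doses: 10 µM single point, 0.25% DMSO | Schedule: 48 h compound exposure at 30 °C, humidified | Detection: Absorbance at 615 nm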
RAM network inh = yeast RAM network inhibition; S. cerevisiae dse1pr::URA3 reporter, 5-FOA growth OD615, 2 d; analog-sensitive cbk1-as2 kinase mutant strain; 190,000 tested, 1.8% active; inhibition, % at 50 µM; AID 868;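 active means inhibition above a set limit, 3 SD over mean compound inhibition, cut at about 8.4% in these data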;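 further: inhibition rescues growth on 5-FOA so higher OD means more RAM inhibition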
Measles CPE = protection of cells from measles virus. Measles virus-infected cells, CPE protection, absorbance. protection (pct of control), % at 4 µM. 140,000 tested, 1.5% active; in the data active means protection mostly above about 24%, no sharp cut-off; inactive means mostly below about 26%
Yeast growth inh = reduces growth of yeast BB579 in restrictive medium; S. cerevisiae BB579 growth, OD615, 48 h; inhibition, % at 10 µM; 140,000 tested, 0.51% active; AID 804;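 active means inhibition above a set limit, 3 SD over the mean compound inhibition, cut at about 44% in these data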
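Test system: S. cerevisiae DeaD strain BB579 yeast; Medium: restrictive CSMM-D medium; Compound: one dose, 10 µM compound with 0.25% DMSO; Incubation: 4 h cell preincubation, 48 h compound exposure, 30 °C humidified; Signal: OD at 615 nm; Benchmarks: amphotericin B at 10 µg/mL as positive control.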
A number is an active result; n = inactive; x = not tested or not shown.

SMILES | sdo1 growth | Yeast life ext | RAM network inh | Measles CPE | Yeast growth inh
S=C(NCc1ccccc1)N1CCN(c2cccc(Cl)c2)CC1 | x | x | 8.5 | x | x
CC(=O)CC1=NC(C)(C)Cc2ccccc21 | x | x | n | x | x
NCCCCCc1nnc(SCC(N)=O)o1 | x | x | n | x | x
O=C1c2nccnc2C(=O)N1c1ccc(C(F)(F)F)cc1 | x | x | n | x | x
Cc1cccc(N2C(=O)/C(=C\c3ccc(OC(F)F)cc3)c3ccccc3C2=O)c1 | n | 47 | n | n | n
O=C(O)CC/C(=N\Nc1ccc(S(=O)(=O)N2CCCC2)cc1[N+](=O)[O-])c1cccs1 | n | n | n | n | n
Cc1ccc(-c2nnn(CC(=O)Nc3cccc4cccnc34)n2)o1 | n | n | n | n | n
CCOc1cc(N2CCOCC2)c(OCC)cc1NC(=O)c1ccc(OC(C)C)cc1 | x | x | 8.8 | x | x
CCOC(=O)c1cn(-c2nc(-c3ccc(Cl)c(Cl)c3)cs2)c2c(F)c(N3CCOCC3)c(F)cc2c1=O | n | n | 9.7 | n | n
CN1C(=O)/C(=N/OC(=O)c2ccccc2)c2ccccc21 | n | n | n | n | 100
CNc1ccccc1C(=O)OCC(=O)c1ccc(F)cc1 | x | x | n | x | x
CCCCCCn1c(=O)c(-c2ccccc2)c(O)c2ccccc21 | n | n | 9.5 | n | n
N#C/C(=C\c1ccc(OCC(N)=O)cc1)c1ccccc1 | n | n | n | n | n
CC1CCCCC1NC(=O)c1cc2ccccc2o1 (centres undefined) | n | n | n | n | n
CC(NS(C)(=O)=O)C(c1cccs1)N1CCN(Cc2ccccc2)CC1 (centres undefined) | n | n | n | 31 | n
O=C(Cn1cnc2c(nnn2Cc2ccc(F)cc2)c1=O)N1CCN(c2ccccc2)CC1 | n | n | n | n | n
CC(C)CCn1c(Oc2ccccc2Cl)nc2c1c(=O)n(C)c(=O)n2C | n | n | n | 49 | n
CCOc1cc(/C=N/N=C(N)N)ccc1OCc1ccc(Cl)cc1 | n | n | 9.8 | n | n
O=C(N/C(=C/C=C\c1ccccc1)C(=O)N1CCOCC1)c1ccc(Br)cc1 | x | x | n | x | x
CCOc1cc(OCC)cc(C(=O)NC(=S)Nc2cccc(C(F)(F)F)c2)c1 | n | n | 11 | n | n
C=CCNc1nc(N2CCCCC2)c(C#N)c2c1CN(Cc1ccccc1)CC2 | n | n | n | 61 | n
COc1ccccc1/C=C(/C(=O)OCC(=O)Nc1ccccc1C)c1ccccc1 | n | n | n | n | n
O=C(C1=C[C@@H](c2ccc(C(F)(F)F)cc2)C[C@@H](OCc2ccc(CO)cc2)O1)N1CCOCC1 | x | x | 9.0 | x | x
Cc1onc(-c2ccccc2Cl)c1C(=O)Nc1cccc(-c2cn3cccnc3n2)c1 | n | n | 9.0 | n | n
CSc1ccccc1NC(=O)CO/N=C(\C)c1cc2ccccc2o1 | n | n | 9.2 | n | n
SMILES | sdo1 growth | Yeast life ext | RAM network inh | Measles CPE | Yeast growth inh
CC1=C(C(=O)N2CCOCC2)C(c2ccccc2F)C2=C(CC(C)(C)CC2=O)N1 (centres undefined) | n | n | n | n | n
CCOc1ccc(/C=N/Nc2ccc(C(F)(F)F)cc2[N+](=O)[O-])cc1O | n | n | n | 32 | n
Cc1cc2c(s1)CCCCC(=O)N2 | n | n | n | n | n
COc1cc2c(cc1OC)C(c1cccs1)N(C(=S)NC(C)C)CC2 (centres undefined) | x | x | n | x | x
O=C(CSc1nc2ccccc2n1-c1ccccc1)Nc1ncc(Cl)cc1Cl | n | n | n | 53 | n
COCCn1c(SCc2nc3ccccc3s2)nc2ccccc21 | n | n | n | n | n
O=C1/C(=C/c2ccccc2)CCCc2ccccc21 | n | n | n | n | n
O=C(c1ccccc1)n1ccc(-c2cnc(-c3ccccc3)s2)n1 | n | n | n | n | n
CC(C)CNC(=O)CN(C1CCCCC1)S(C)(=O)=O | n | n | n | n | 44
N#Cc1c(N)nc(SCC(=O)OCc2ccccc2)c(C#N)c1-c1ccco1 | n | n | n | n | n
O=C(/C=C/c1ccc([N+](=O)[O-])cc1)Nc1cccnc1 | n | n | n | n | n
FC(F)(F)c1nc(N2CCCC2)ncc1-c1nnnn1-c1ccccc1 | n | n | n | 62.4 | n
CN(C)C(=O)N1CCN(C(=O)N2CCOCC2)CC1 | n | x | n | n | n
O=C(O)c1cc(NC(=O)c2ccccc2[N+](=O)[O-])ccc1O | x | x | n | x | x
O=C(O)c1ccccc1C(=O)NNc1cccc(Cl)n1 | x | x | n | x | x
O=C1CC(c2ccco2)CC(O)=C1C=NCCN1CCN(C(=O)Nc2ccc(Cl)cc2)CC1 (centres undefined) | n | n | n | n | n
CCCn1c(C)cs/c1=N\C(=S)Nc1ccccc1 | n | n | n | 44 | n
COc1ccc(-c2nnc3sc(CCN4C(=O)c5ccccc5C4=O)nn23)cc1 | n | n | 9.4 | n | n
CCOc1ccc2nc(NC(=O)CCC(=O)c3cccs3)sc2c1 | n | n | n | n | n
NNc1nc2c(Cl)ccc(Cl)c2s1 | n | n | n | n | n
CCCc1cc(C(=O)Cc2ccc(C(=O)OCC)o2)c(O)cc1O | n | n | n | n | n
CCCOC(=O)c1ccc(NC(=O)/C=C/c2cccs2)cc1 | n | n | 10 | n | n
CCOC(=O)C1CCN(C(=O)c2cccc(NS(=O)(=O)c3ccc(F)c(F)c3)c2)CC1 | x | x | n | x | x
CCOC(=O)c1cnc(-c2ccccc2)nc1Oc1cccc(Cl)c1 | n | n | 8.9 | n | n
Cc1cccc(C(=O)n2cnnc2N)c1 | x | x | n | x | x
SMILES | sdo1 growth | Yeast life ext | RAM network inh | Measles CPE | Yeast growth inh
C=COCCNC(=S)N1CCOCCOCCN(C(=S)NCCOC=C)CCOCC1 | x | x | n | x | x
COc1cc(CN2CCC(C(=O)N3CCN(c4ccccc4F)CC3)CC2)cc(OC)c1O | n | n | n | 51 | n
Cc1ccccc1S(=O)(=O)Oc1ccccc1C(=O)Oc1ccccc1 | n | n | n | n | n
Cc1ccccc1OC1C(=O)N(Cc2ccc3c(c2)OCO3)C1c1sccc1C (centres undefined) | n | n | 10 | n | n
CCOc1ccc(NC(=O)c2ccccc2NS(=O)(=O)c2ccc(F)cc2)c([N+](=O)[O-])c1 | n | n | 10 | n | n
C=CCn1c(SCC(=O)OCC)nc(C(F)(F)F)cc1=O | x | x | n | x | x
C1CC(CN2CCOCC2)CN(Cc2nc(CC3CC3)no2)C1 (centres undefined) | x | x | n | x | x
COC(=O)Cn1c(=NC(=O)c2nc3ccccc3s2)sc2cc(S(N)(=O)=O)ccc21 | n | n | 8.6 | n | n
CCc1ccc2c(c1)C1(NN=C(c3cccc4ccccc34)S1)C(=O)N2 (centres undefined) | n | x | n | n | 66
Cc1ccc(NC(=O)C(Nc2ccccc2)c2ccccc2)cc1 (centres undefined) | n | n | n | n | n
O=C(c1ccco1)N1CCN(S(=O)(=O)c2cccc([N+](=O)[O-])c2)CC1 | x | x | n | x | x
Cc1cc(C)cc(-n2c(C)cc(C=C(C#N)C#N)c2C)c1 | n | n | n | n | n
